# Assay results published in article PMC3217170 (Biochimica et biophysica acta, 2011).
# Assays:
# [1] = system: PKCθ (pT538) in pancreatic acini; assay: PKCθ T538 phosphorylation in rat pancreatic acini; format: cell-based
# CCKA receptor = CCKA receptor mediation of PKCθ T538 phosphorylation in pancreatic acini; format: cell-based, rat; details: from CCK-JMV versus CCK maximal effect
# PKCθ = PKCθ translocation to membranes; format: cell-based, rat; details: CCK, 1 min incubation; p<0.05; mean±S.E., 5 independent experiments
# How it was run: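 Acini stimulated with CCK for 1 min or TPA for 5 min, then homogenized in Tris pH 7.5 buffer with EGTA/EDTA, vanadate, PMSF and protease inhibitors. The cleared supernatant was spun at 60,000×g for 30 min at 4 °C. The membrane pellet was washed, solubilized in Triton/deoxycholate buffer, sonicated and spun at 10,000×g. Western blot used anti-PKCθ; calpain and E-cadherin served as fraction markers. Results given as % control; 5 experiments.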
# pT538 PKCθ = assay: PKCθ immunofluorescence-cytochemistry; format: cell-based, rat; details: TPA 1 μM or CCK 10 nM, 10 minutes; 4 independent experiments
# How it was run: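 Acini left untreated or given TPA 1 μM or CCK 10 nM for 10 min, then washed, fixed, permeabilized and cytocentrifuged onto poly-L-lysine slides. Labelled overnight at 4 °C with rabbit anti-pT538 PKCθ and mouse anti-E-cadherin (1:500), detected with Alexa 488/555 secondaries, nuclei stained with DAPI. Isotype-matched primary as negative control; 4 experiments.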
# PKCθ / Akt = assay: Co-IP association of PKCθ with Akt; format: cell-based, rat; details: CCK 10 nM or TPA 1 μM, 2.5 min, 3 independent experiments
# PKCθ / RafA = assay: Co-IP association of PKCθ with RafA; format: cell-based, rat; details: 2.5 min, 3 independent experiments
# PKCθ / RafC = assay: Co-IP association of PKCθ with RafC; format: cell-based, rat; details: 2.5 min, 3 independent experiments
# PKCθ / Lyn = assay: Co-IP association of PKCθ with Lyn; format: cell-based, rat; details: 2.5 min, 3 independent experiments
# PKCθ / MALT-1 = assay: Co-IP association of PKCθ with MALT-1; format: cell-based, rat; details: CCK 10 nM or TPA 1 μM, data not shown
# PKCθ / 14-3-3γ = assay: Co-IP association of PKCθ with 14-3-3γ; format: cell-based, rat; details: CCK 10 nM or TPA 1 μM, data not shown
# PKCθ / Cbl = assay: Co-IP association of PKCθ with Cbl; format: cell-based, rat; details: CCK 10 nM or TPA 1 μM, data not shown
# PKCθ / p85 PI3K = assay: Co-IP association of PKCθ with p85 PI3K; format: cell-based, rat
# How it was run: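 Rat acini stimulated with CCK 10 nM or TPA 1 μM, then lysed in CelLytic buffer with vanadate, PMSF and protease inhibitors. Lysate (750 μg/ml) incubated overnight at 4 °C with 4 μg antibody and protein G-agarose. Immunoprecipitates washed with PBS, then analysed by SDS-PAGE and Western blotting.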
# PKCθ / RafB = assay: Co-IP association of PKCθ with RafB; format: cell-based, rat
# How it was run: (§1)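 Rat pancreatic acini are dispersed by collagenase and preincubated 2 hrs at 37 °C in HEPES (pH 7.45) incubation solution, then left unstimulated or given CCK (10 nM) or TPA (1 μM). Cells are lysed in CelLytic buffer with vanadate, PMSF and protease inhibitors. Lysate (750 μg/ml) is immunoprecipitated overnight at 4 °C with 4 μg anti-PKCθ plus protein G-agarose, PBS-washed, then analysed by SDS-PAGE/Western blot; ≥3 experiments.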
# PKCθ / tubulin = assay: Co-IP association of PKCθ with tubulin; format: cell-based, rat
# How it was run: as §1
# PKD (pS744/748) = assay: PKD phosphorylation stimulated by CCK or TPA; format: cell-based, rat; details: CCK 10 nM, 2.5 min, no inhibitor; p<0.05
# How it was run: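 Collagenase-dispersed rat acini preincubated 3 h ± 20 μM PKCθ pseudosubstrate, then CCK (10 nM, 2.5 min) or TPA (1 μM, 5 min), and lysed. Equal protein Western-blotted for pY311 PKCδ, pS744/748 PKD, pS338 RafC or pY416 Src, with total PKCθ and α/β tubulin as loading controls. Bands quantified by densitometry in the linear range. ≥3 experiments; mean±SEM; paired t-test.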
# [2] = system: pancreatic acini (amylase secretion); assay: Amylase release from pancreatic acini; format: cell-based, rat; details: 15 minutes, basal 1.7±0.2, mean±S.E., 6 experiments
# How it was run: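 Rat pancreatic acini from collagenase digestion; 2 h preincubation ± 20 μM PKCθ pseudosubstrate in HEPES-buffered (pH 7.45) standard incubation solution, then 15 min with secretagogue. Medium amylase measured with Phadebas reagent and expressed as % of total cellular amylase released during incubation. Means±S.E.; paired Student's t-test.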
# PKCmu (PKD1) = details: pancreatic acinar cells; no reference printed at this sentence; cited from earlier work
# PYK2/CAKβ = details: pancreatic acinar cells; ref [17]; cited from earlier work
# Lyn = details: pancreatic acinar cells; ref [64]; cited from earlier work
# PKCδ = details: pancreatic acinar cells, cited from earlier work
# CrKII = details: pancreatic acinar cells; ref [66]; cited from earlier work
# PI-3 kinase = details: pancreatic acinar cells; ref [67]; cited from earlier work
# phospholipase D = details: pancreatic acinar cells; ref [67]; cited from earlier work
substance,measurement,setting,value
COOH-terminal octapeptide of cholecystokinin [CCK],maximal stimulation of T538 phosphorylation of PKCθ,"[1]; 10 nM, 1 minute, 4–5 independent experiments, mean±S.E.",239±25 % of control
same,"concentration of maximal effect, T538 PKCθ phosphorylation","[1]; dose-response, 1 minute",10 nM
same,"stimulation of PKCθ phosphorylation (pT538), secretagogues","[1]; isolated rat pancreatic acini, 5 minutes, Western blot, 5 independent experiments",stimulated a significant increase
same,lowest concentration with detectable T538 PKCθ phosphorylation,[1]; pancreatic acinar cells,0.1 nM
same,EC50,"[1]; read-out: half-maximal effect (EC50), T538 PKCθ phosphorylation, dose-response, 1 minute, 4–5 independent experiments, GraphPad 5.0",174 ± 8 pM
same,tmax of pT538 PKCθ phosphorylation,"[1]; time course, 5 independent experiments",0.78±0.08 min
same,"pT538 PKCθ phosphorylation, maximum at about 1 min","[1]; time course, 1 min, 5 independent experiments, mean±S.E.",197±19 % of control
same,pT538 PKCθ phosphorylation at 30 min,"[1]; time course, 30 min, 5 independent experiments, mean±S.E.",145±11 % of control
same,CCK stimulation of PKCθ activation mediated by the high affinity state CCKA receptor,CCKA receptor,30%
same,membrane associated PKCθ,PKCθ,216±34 % of control
same,phosphoT538 PKCθ in the membrane (immunofluorescence),pT538 PKCθ,increased in the membrane
same,association of PKCθ with Akt,PKCθ / Akt,increase in the association
same,association of PKCθ with RafA,PKCθ / RafA; CCK 10 nM or TPA 1 μM,increase in the association
same,direct association of PKCθ with RafA at low CCK concentration or with CCK-JMV,PKCθ / RafA; CCK 0.1–1–10 nM or CCK-JMV,observed also at low CCK concentration
same,association of PKCθ with RafC,PKCθ / RafC; CCK 10 nM or TPA 1 μM,increase in the association
same,direct association of PKCθ with RafC at low CCK concentration or with CCK-JMV,PKCθ / RafC; CCK 0.1–1–10 nM or CCK-JMV,observed also at low CCK concentration
same,association of PKCθ with Lyn,PKCθ / Lyn; CCK 10 nM or TPA 1 μM,increase in the association
same,direct association of PKCθ with Lyn at low CCK concentration or with CCK-JMV,PKCθ / Lyn; CCK 0.1–1–10 nM or CCK-JMV,observed also at low CCK concentration
same,association of PKCθ with MALT-1,PKCθ / MALT-1,"but not with MALT-1, Bcl-10, 14-3-3γ or Cbl"
same,association of PKCθ with 14-3-3γ,PKCθ / 14-3-3γ,"but not with MALT-1, Bcl-10, 14-3-3γ or Cbl"
same,association of PKCθ with Cbl,PKCθ / Cbl,"but not with MALT-1, Bcl-10, 14-3-3γ or Cbl"
same,association of PKCθ with p85 PI3K,PKCθ / p85 PI3K,but not an association with p85 PI3K
same,association of PKCθ with RafB,PKCθ / RafB,"but not an association with p85 PI3K, PKD1, RafB"
same,association of PKCθ with tubulin,PKCθ / tubulin,"but not an association with p85 PI3K, PKD1, RafB, Bcl-10, Cbl, MALT-1, tubulin"
same,phosphorylation of PKD stimulated by CCK,PKD (pS744/748),19.4±3.69 folds over control
same,"Amylase secretion (% total), −PKCθ inhibitor",[2]; CCK 0.03 nM,5.1±0.8 % total
same,"Amylase secretion (% total), −PKCθ inhibitor",[2]; CCK 0.1 nM,7.1±0.6 % total
same,"Amylase secretion (% total), −PKCθ inhibitor",[2]; CCK 100 nM,4.5±0.4 % total
same,CCK concentration for maximal PKCmu (PKD1) activation,PKCmu (PKD1),10 nM
same,share of maximal PYK2/CAKβ activation due to high affinity CCKA receptor state,PYK2/CAKβ,20%
same,share of Lyn activation due to high affinity CCKA receptor state,Lyn,60%
same,CCK concentration required to fully activate PKCδ,PKCδ; no reference printed at this sentence,100 nM
same,CCKA receptor state mediating PKCδ activation,PKCδ; ref [14],mediated only through activation of the low affinity CCKA receptor state
same,CCKA receptor state mediating CrKII phosphorylation,CrKII,mediated only through activation of the low affinity CCKA receptor state
same,CCKA receptor state mediating PI-3 kinase activation,PI-3 kinase,mediated entirely by the activation of the high affinity receptor state
same,CCKA receptor state mediating phospholipase D activation,phospholipase D,mediated entirely by the activation of the high affinity receptor state
